Experimental data as given in ChEMBL document CHEMBL1146016, “Synthesis and structure-activity relationships of 3,4-diaminocyclobut-3-ene-1,2-dione CXCR2 antagonists” (Bioorg Med Chem Lett, 2006).

Legend:
[1] = biological target: T1, C-X-C chemokine receptor type 2 (Homo sapiens, UniProt P25025); experiment: Displacement of [125I]IL8 from human CXCR2 expressed in CHO cells; format: cell-based
T1 sequence (P25025 whole entry): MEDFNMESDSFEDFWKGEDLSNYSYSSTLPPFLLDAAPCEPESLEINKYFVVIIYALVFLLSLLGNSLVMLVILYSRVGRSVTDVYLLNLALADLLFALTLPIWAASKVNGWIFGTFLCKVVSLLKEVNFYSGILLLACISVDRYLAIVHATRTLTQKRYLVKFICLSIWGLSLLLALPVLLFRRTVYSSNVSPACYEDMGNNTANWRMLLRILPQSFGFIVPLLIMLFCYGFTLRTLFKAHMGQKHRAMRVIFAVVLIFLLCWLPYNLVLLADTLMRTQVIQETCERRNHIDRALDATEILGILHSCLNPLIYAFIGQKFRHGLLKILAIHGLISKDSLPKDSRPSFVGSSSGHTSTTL

[2] = Metabolic stability in human liver microsome after 30 min at 37 degreeC; format: ADME; conditions: liver microsomes, read-out: Stability
In short: (§1)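 Liver microsomes (human or rat) incubated with compound at 1 µM final for 30 min at 37 °C in 100 mM potassium phosphate pH 7.4 with 1 mM β-NADPH; reported as percent parent remaining; means ± SD of two or more measurements.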

[3] = Permeability across Caco-2 cell membrane; format: ADME, cell-based; conditions: human
In short: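 Caco-2 monolayers in a commercial HTS Caco-2 system run per kit instructions; apicalto-basolateral apparent permeability (nm/s), binned as low or high predicted absorption; means ± SD of two or more measurements.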

[4] = Metabolic stability in rat liver microsome after 30 min at 37 degreeC; format: ADME; conditions: liver microsomes, read-out: Stability; in short: as §1

Row | Compound | IC50 [1] | other results
1 | CN(c1ccccc1O)c1c(Nc2ccccc2)c(=O)c1=O | 28.6 µM | 
2 | O=c1c(O)c(Nc2ccc([N+](=O)[O-])cc2)/c1=N/c1ccccc1 | 8.6 µM | 
3 | O=c1c(O)c(Nc2cc([N+](=O)[O-])ccc2O)/c1=N/c1ccccc1 | 0.056 µM | 
4 | N#Cc1ccc(Nc2c(O)c(=O)/c2=N\c2ccccc2)c(O)c1 | 0.003 µM | 
5 | CN(C)C(=O)c1cccc(/N=c2\c(O)c(O)\c2=N/C2CCCCC2)c1O | 0.01 µM | 
6 | CCC(CC)/N=c1\c(O)c(O)\c1=N/c1cccc(C(=O)N(C)C)c1O |  | remaining at 0.5 h [2]: 82%; Papp [3]: 12 ×10⁻⁶ cm/s; remaining at 0.5 h [4]: 75%
7 | CN(C)C(=O)c1cccc(/N=c2\c(O)c(O)\c2=N/C2CCCC2)c1O | 0.008 µM | remaining at 0.5 h [2]: 72%; Papp [3]: 10.1 ×10⁻⁶ cm/s; remaining at 0.5 h [4]: 56%
8 | N#Cc1ccc(O)c(Nc2c(O)c(=O)/c2=N\c2ccccc2)c1 | 0.074 µM | 
9 | O=C(O)c1ccc(/N=c2\c(O)c(O)\c2=N/c2ccccc2)c(O)c1 | 3.1 µM | 
10 | O=c1c(O)c(Nc2ccc([N+](=O)[O-])cc2O)/c1=N/c1ccccc1 | 0.036 µM | 
11 | O=c1c(O)c(Nc2ccccc2)/c1=N/c1ccccc1O | 0.476 µM | 
12 | CN(C)C(=O)c1cccc(/N=c2\c(O)c(O)\c2=N/C2CCOCC2)c1O | 0.171 µM | 
13 | O=C(NCc1ccccc1)c1cccc(Nc2c(O)c(=O)/c2=N\c2ccccc2)c1O | 0.139 µM | 

Further lines, with some results ahead:

Row | IC50 [1] | Compound | other results
14 | 1 µM | O=C(O)c1cccc(/N=c2\c(O)c(O)\c2=N/c2ccccc2)c1O | 
15 | 0.014 µM | CN(C)C(=O)c1cccc(/N=c2\c(O)c(O)\c2=N/C(C)(C)C)c1O | 
16 | 0.926 µM | CN(C)C(=O)c1cccc(/N=c2\c(O)c(O)\c2=N/CCc2ccccc2)c1O | 
17 | 0.002 µM | CN(C)C(=O)c1cccc(/N=c2\c(O)c(O)\c2=N/c2ccccc2)c1O | remaining at 0.5 h [2]: 64%; Papp [3]: 2.4 ×10⁻⁶ cm/s; remaining at 0.5 h [4]: 67%
18 | 0.041 µM | CN(C)C(=O)c1cccc(/N=c2\c(O)c(O)\c2=N/Cc2ccco2)c1O | 
19 | 0.548 µM | CN(C)C(=O)c1cccc(/N=c2\c(O)c(O)\c2=N/[C@@H]2CCc3ccccc32)c1O | 
20 | 0.065 µM | CCNC(=O)c1cccc(/N=c2\c(O)c(O)\c2=N/c2ccccc2)c1O | 
21 | 0.034 µM | NC(=O)c1cccc(/N=c2\c(O)c(O)\c2=N/c2ccccc2)c1O | 
22 | 7.2 µM | CN(C)C(=O)c1cccc(/N=c2/c(N(C)c3ccccc3)c(O)c2=O)c1O | 
23 | 0.01 µM | CC(C)/N=c1\c(O)c(O)\c1=N/c1cccc(C(=O)N(C)C)c1O | 
24 | 0.022 µM | CNC(=O)c1cccc(/N=c2\c(O)c(O)\c2=N/c2ccccc2)c1O | 
25 | 0.053 µM | COC(=O)c1cccc(/N=c2\c(O)c(O)\c2=N/c2ccccc2)c1O | 
26 | 0.002 µM | CN(C)C(=O)c1cc(Cl)cc(/N=c2\c(O)c(O)\c2=N/c2ccccc2)c1O | 
